Activity data for 2 compounds are collected here from ChEMBL document CHEMBL1138239, “Probing molecular interactions within class II MHC Aq/glycopeptide/T-cell receptor complexes associated with collagen-induced arthritis” (2007).

Holding throughout (assay type): functional, Mus musculus
A short description of assay [1]: Induction of immune response of T-cell HD13.9 hybridoma in presence of antigen-presenting spleen cells expressing Aq assessed as drug concentration required to induce IL2 secretion after 24 hrs by ELISA. The essentials: (§1)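 5 × 10⁴ hybridoma cells co-cultured with 5 × 10⁵ syngeneic spleen cells and glycopeptide at 0, 0.00128, 0.0064, 0.032, 0.16, 0.8, 4, 20 µM for 24 h. Supernatant frozen, then IL-2 measured by sandwich ELISA (rat anti-mouse IL-2 capture and biotin detection, DELFIA read-out) against a recombinant mouse IL-2 standard. Score is the lowest concentration giving IL-2 at 6% of the maximal response to the native CII259-273 glycopeptide reference.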
(In general: An ELISA detects its analyte on a solid surface through an enzyme-linked reagent.)

Assay [2] is described as follows: Induction of immune response of T-cell HD13.10 hybridoma in presence of antigen-presenting spleen cells expressing Aq assessed as drug concentration required to induce IL2 secretion after 24 hrs by ELISA. The essentials: as §1
A short description of assay [3]: Induction of immune response of T-cell HNC.1 hybridoma in presence of antigen-presenting spleen cells expressing Aq assessed as drug concentration required to induce IL2 secretion after 24 hrs by ELISA. The essentials: as §1
A short description of assay [4]: Induction of immune response of T-cell HCQ.2 hybridoma in presence of antigen-presenting spleen cells expressing Aq assessed as drug concentration required to induce IL2 secretion after 24 hrs by ELISA. The essentials:
as §1

Assay [5] can be described thus: Induction of immune response of T-cell HCQ.3 hybridoma in presence of antigen-presenting spleen cells expressing Aq assessed as drug concentration required to induce IL2 secretion after 24 hrs by ELISA. Put shortly: as §1
Assay [6] can be described thus: Induction of immune response of T-cell HCQ.6 hybridoma in presence of antigen-presenting spleen cells expressing Aq assessed as drug concentration required to induce IL2 secretion after 24 hrs by ELISA. The essentials: as §1
Assay [7] can be described thus: Induction of immune response of T-cell HMIR.2 hybridoma in presence of antigen-presenting spleen cells expressing Aq assessed as drug concentration required to induce IL2 secretion after 24 hrs by ELISA. The essentials: as §1
Assay [8] is described as follows: Induction of immune response of T-cell 22a1-7E hybridoma in presence of antigen-presenting spleen cells expressing Aq assessed as drug concentration required to induce IL2 secretion after 24 hrs by ELISA. Put shortly:
as §1

*1 amine or outer side, *2 acyl side, *3 side chain or, on linkers, in order; H or OH if unused. Where a SMILES comes first, the peptide text is derived from it. [ ]: non-standard residue; d: D form. X4 = NC[C@@H](CC[C@H](N[*:1])C(=O)[*:2])O[C@@H]1O[C@H](CO)[C@H](O)[C@H](O)[C@H]1O; X2 = C[C@H](N[*:1])C(=O)CCC(=O)[*:2]; X5 = C[C@@H](/C=C/CC(=O)[*:2])N[*:1]

Take `CC[C@H](C)[C@H](NC(=O)CN)C(=O)N[C@@H](C)C(=O)CCC(=O)N[C@@H](Cc1ccccc1)C(=O)N[C@@H](CC[C@H](CN)O[C@@H]1O[C@H](CO)[C@H](O)[C@H](O)[C@H]1O)C(=O)NCC(=O)N[C@@H](CCC(=O)O)C(=O)N[C@@H](CCC(N)=O)C(=O)NCC(=O)N1CCC[C@H]1C(=O)N[C@@H](CCCCN)C(=O)NCC(=O)N[C@@H](CCC(=O)O)C(=O)N[C@H](C(=O)O)[C@@H](C)O` (H-GI[X2]F[X4]GEQGPKGET-OH): the Activity in assay [1] is 0.8 µM; in assay [2] it was 0.8 µM; in assay [3], 4 µM; in assay [4], 0.8 µM; in assay [5], 0.8 µM; in assay [6], 0.8 µM. In addition, the Activity in assay [7] and in assay [8] was 4 µM throughout.
In the case of `CC[C@H](C)[C@H](NC(=O)CN)C(=O)N[C@@H](C)/C=C/CC(=O)N[C@@H](Cc1ccccc1)C(=O)N[C@@H](CC[C@H](CN)O[C@@H]1O[C@H](CO)[C@H](O)[C@H](O)[C@H]1O)C(=O)NCC(=O)N[C@@H](CCC(=O)O)C(=O)N[C@@H](CCC(N)=O)C(=O)NCC(=O)N1CCC[C@H]1C(=O)N[C@@H](CCCCN)C(=O)NCC(=O)N[C@@H](CCC(=O)O)C(=O)N[C@H](C(=O)O)[C@@H](C)O` (H-GI[X5]F[X4]GEQGPKGET-OH), the Activity in assay [4], in assay [5] and in assay [6] was 20 µM throughout.
